Columns and labels:
[1] = Cytotoxicity against African green monkey Vero cells after 72 hrs by MTT assay; assay type: cell-based; settings: chlorocebus sabaeus
Method in brief: (§1)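 VERO (ATCC CCL-81) and HepG2 (ATCC HB-8065) cells were exposed for 24, 48 or 72 h to an […] dilution series from 400 to 1.56 μM. CC50 was taken from the concentration–response curve. Triplicates, with at least three independent cultures (n = 3).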

[2] = tested on: Plasmodium falciparum; test: Antiplasmodial activity against chloroquine-resistant Plasmodium falciparum W2 infected in human erythrocytes; assay type: functional, organism-based
Method in brief: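 P. falciparum W2 grown in fresh human O+ erythrocytes at 2% hematocrit in complete medium, 37 °C. Compounds tested over a 100–3.12 µM dilution series. IC50 estimated from the dose-response curve relative to drug-free control wells (100% parasite viability). Artemisinin run in parallel as control. Triplicates, at least three independent cultures (n = 3).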

[3] = Cytotoxicity against human HepG2 cells after 72 hrs by MTT assay; assay type: cell-based; method in brief: as §1
[4] = Selectivity index, ratio of CC50 for human HepG2 cells to IC50 for chloroquine-resistant Plasmodium falciparum W2; assay type: toxicity; settings: read-out: Ratio CC50/IC50
Method in brief: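 SI = HepG2 CC50 / W2 IC50. CC50 came from HepG2 growth inhibition over a 400–1.56 µM dilution series, read at 24, 48 and 72 h. IC50 came from the W2 erythrocyte assay (100–3.12 µM range). Triplicates, at least three independent cultures.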

[5] = tested on: Plasmodium falciparum; test: Antiplasmodial activity against Plasmodium falciparum assessed as potentiation of artemisinin-induced antimalarial activity by measuring dose reduction index relative to artemisinin alone; assay type: functional
[6] = tested on: Plasmodium falciparum; test: Antiplasmodial activity against Plasmodium falciparum assessed as combination index in presence of artemisinin; assay type: functional
Method in brief: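 Chloroquine-resistant P. falciparum W2 was grown in fresh human O+ erythrocytes at 2% hematocrit in complete medium at 37 °C. Artemisinin was co-tested with the triterpene using the one-point Chou–Talalay method, at a minimum of one combination ratio. CI is the sum of the two FICs: ≤1 synergy, 1–2 additivity, >2 antagonism. Triplicates, n = 3 independent cultures.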

## COC(=O)[C@]12CC[C@@H](C)[C@H](C)[C@H]1C1=CC[C@@H]3[C@@]4(C)CCC(=O)C(C)(C)[C@@H]4CC[C@@]3(C)[C@]1(C)CC2
[1]
  CC50 at 72 h: > 400 µM
[2]
  IC50: > 100 µM
[3]
  CC50 at 72 h: > 400 µM

## C=C(C)[C@@H]1CC[C@]2(C(=O)O)CC[C@]3(C)[C@H](CC[C@@H]4[C@@]5(C)CC[C@H](O)C(C)(C)[C@@H]5CC[C@]43C)[C@@H]12 [BETULINIC ACID]
[1]
  CC50 at 72 h: > 400 µM
[4]
  selectivity ratio: > 31.4
[2]
  IC50: 12.8 µM
[3]
  CC50 at 72 h: > 400 µM

## C=C(C)[C@@H]1CC[C@]2(C(=O)O)CC[C@]3(C)[C@H](CC[C@@H]4[C@@]5(C)CC[C@H](OC(C)=O)C(C)(C)[C@@H]5CC[C@]43C)[C@@H]12
[1]
  CC50 at 72 h: > 400 µM
[4]
  selectivity ratio: > 6.11
[2]
  IC50: 65.5 µM
[3]
  CC50 at 72 h: > 400 µM

## C=C(C)[C@@H]1CC[C@]2(C(=O)n3ccnc3)CC[C@]3(C)[C@H](CC[C@@H]4[C@@]5(C)CC[C@H](OC(=O)C(C)C)C(C)(C)[C@@H]5CC[C@]43C)[C@@H]12
[1]
  CC50 at 72 h: > 400 µM
[4]
  selectivity ratio: > 13.5
[2]
  IC50: 29.6 µM
[3]
  CC50 at 72 h: > 400 µM

## CCCC(=O)O[C@H]1CC[C@]2(C)[C@H]3CC=C4[C@@H]5[C@@H](C)[C@H](C)CC[C@]5(C(=O)OC)CC[C@@]4(C)[C@]3(C)CC[C@H]2C1(C)C
[1]
  CC50 at 72 h: > 400 µM
[2]
  IC50: > 100 µM
[3]
  CC50 at 72 h: > 400 µM

## CC(C)C(=O)O[C@H]1CC[C@]2(C)[C@H]3CC=C4[C@@H]5[C@@H](C)[C@H](C)CC[C@]5(C(=O)n5ccnc5)CC[C@@]4(C)[C@]3(C)CC[C@H]2C1(C)C
[1]
  CC50 at 72 h: > 400 µM
[4]
  selectivity ratio: > 29.4
[2]
  IC50: 13.6 µM
[3]
  CC50 at 72 h: > 400 µM

## CCCC(=O)O[C@H]1CC[C@]2(C)[C@H]3CC=C4[C@@H]5[C@@H](C)[C@H](C)CC[C@]5(C(=O)n5ccnc5)CC[C@@]4(C)[C@]3(C)CC[C@H]2C1(C)C
[1]
  CC50 at 72 h: > 400 µM
[4]
  selectivity ratio: > 38.5
[2]
  IC50: 10.4 µM
[3]
  CC50 at 72 h: > 400 µM

## C[C@H]1[C@H](C)CC[C@]2(C(=O)O)CC[C@]3(C)C(=CC[C@@H]4[C@@]5(C)CCC(=O)C(C)(C)[C@@H]5CC[C@]43C)[C@H]12 [URSONIC ACID]
[1]
  CC50 at 72 h: > 400 µM
[4]
  selectivity ratio: > 16.5
[2]
  IC50: 24.3 µM
[3]
  CC50 at 72 h: > 400 µM

## C=C(C)[C@@H]1CC[C@]2(C(=O)OC)CC[C@]3(C)[C@H](CC[C@@H]4[C@@]5(C)CC[C@H](OC(=O)CCC)C(C)(C)[C@@H]5CC[C@]43C)[C@@H]12
[1]
  CC50 at 72 h: > 400 µM
[2]
  IC50: > 100 µM
[3]
  CC50 at 72 h: > 400 µM

## C=C(C)[C@@H]1CC[C@]2(C(=O)O)CC[C@]3(C)[C@H](CC[C@@H]4[C@@]5(C)CCC(=O)C(C)(C)[C@@H]5CC[C@]43C)[C@@H]12 [BETUNOLIC ACID]
[1]
  CC50 at 72 h: > 400 µM
[4]
  selectivity ratio: 19.1
[2]
  IC50: 7.87 µM
[3]
  CC50 at 72 h: 150 µM

## C=C(C)[C@@H]1CC[C@]2(C(=O)n3ccnc3)CC[C@]3(C)[C@H](CC[C@@H]4[C@@]5(C)CC[C@H](OC(C)=O)C(C)(C)[C@@H]5CC[C@]43C)[C@@H]12
[1]
  CC50 at 72 h: > 400 µM
[4]
  selectivity ratio: > 44.9
[2]
  IC50: 8.9 µM
[3]
  CC50 at 72 h: > 400 µM

## C[C@@H]1CC[C@H]2[C@@H](C)C(=O)O[C@@H]3O[C@@]4(C)CC[C@@H]1[C@]32OO4 [ARTEMISININ]
[2]
  IC50: 0.0163 µM

## CC(=O)O[C@H]1CC[C@]2(C)[C@H]3CC=C4[C@@H]5[C@@H](C)[C@H](C)CC[C@]5(C(=O)n5ccnc5)CC[C@@]4(C)[C@]3(C)CC[C@H]2C1(C)C
[1]
  CC50 at 72 h: > 400 µM
[4]
  selectivity ratio: > 7.9
[2]
  IC50: 50.6 µM
[3]
  CC50 at 72 h: > 400 µM

## C=C(C)[C@@H]1CC[C@]2(C(=O)OC)CC[C@]3(C)[C@H](CC[C@@H]4[C@@]5(C)CC[C@H](OC(C)=O)C(C)(C)[C@@H]5CC[C@]43C)[C@@H]12
[1]
  CC50 at 72 h: > 400 µM
[2]
  IC50: > 100 µM
[3]
  CC50 at 72 h: > 400 µM

## C=C(C)[C@@H]1CC[C@]2(C(=O)n3ccnc3)CC[C@]3(C)[C@H](CC[C@@H]4[C@@]5(C)CCC(=O)C(C)(C)[C@@H]5CC[C@]43C)[C@@H]12
[1]
  CC50 at 72 h: > 400 µM
[4]
  selectivity ratio: > 76.8
[2]
  IC50: 5.2 µM
[3]
  CC50 at 72 h: > 400 µM

## C=C(C)[C@@H]1CC[C@]2(C(=O)OC)CC[C@]3(C)[C@H](CC[C@@H]4[C@@]5(C)CC[C@H](OC(=O)C(C)C)C(C)(C)[C@@H]5CC[C@]43C)[C@@H]12
[1]
  CC50 at 72 h: > 400 µM
[2]
  IC50: > 100 µM
[3]
  CC50 at 72 h: > 400 µM

## CCCC(=O)O[C@H]1CC[C@]2(C)[C@H]3CC=C4[C@@H]5[C@@H](C)[C@H](C)CC[C@]5(C(=O)O)CC[C@@]4(C)[C@]3(C)CC[C@H]2C1(C)C
[1]
  CC50 at 72 h: > 400 µM
[5]
  Activity_index: 7
[4]
  selectivity ratio: > 30
[6]
  CI: 1.05
[2]
  IC50: 13.3 µM
[3]
  CC50 at 72 h: > 400 µM

## C=C(C)[C@@H]1CC[C@]2(C(=O)O)CC[C@]3(C)[C@H](CC[C@@H]4[C@@]5(C)CC[C@H](OC(=O)C(C)C)C(C)(C)[C@@H]5CC[C@]43C)[C@@H]12
[1]
  CC50 at 72 h: > 400 µM
[4]
  selectivity ratio: > 33
[2]
  IC50: 12.1 µM
[3]
  CC50 at 72 h: > 400 µM

## C=C(C)[C@@H]1CC[C@]2(C(=O)OC)CC[C@]3(C)[C@H](CC[C@@H]4[C@@]5(C)CCC(=O)C(C)(C)[C@@H]5CC[C@]43C)[C@@H]12 [METHYL BETULONATE]
[1]
  CC50 at 72 h: > 400 µM
[2]
  IC50: > 100 µM
[3]
  CC50 at 72 h: > 400 µM

## C=C(C)[C@@H]1CC[C@]2(C(=O)n3ccnc3)CC[C@]3(C)[C@H](CC[C@@H]4[C@@]5(C)CC[C@H](OC(=O)CCC)C(C)(C)[C@@H]5CC[C@]43C)[C@@H]12
[1]
  CC50 at 72 h: > 400 µM
[4]
  selectivity ratio: > 6.94
[2]
  IC50: 57.6 µM
[3]
  CC50 at 72 h: > 400 µM

## CC(=O)O[C@H]1CC[C@]2(C)[C@H]3CC=C4[C@@H]5[C@@H](C)[C@H](C)CC[C@]5(C(=O)O)CC[C@@]4(C)[C@]3(C)CC[C@H]2C1(C)C [O-ACETYLURSOLIC ACID]
[1]
  CC50 at 72 h: > 400 µM
[4]
  selectivity ratio: > 44
[2]
  IC50: 9.08 µM
[3]
  CC50 at 72 h: > 400 µM

## C[C@H]1[C@H](C)CC[C@]2(C(=O)O)CC[C@]3(C)C(=CC[C@@H]4[C@@]5(C)CC[C@H](O)C(C)(C)[C@@H]5CC[C@]43C)[C@H]12 [URSOLIC ACID]
[1]
  CC50 at 72 h: 99.9 µM
[4]
  selectivity ratio: 2.24
[2]
  IC50: 50.6 µM
[3]
  CC50 at 72 h: 114 µM

## C[C@H]1[C@H](C)CC[C@]2(C(=O)n3ccnc3)CC[C@]3(C)C(=CC[C@@H]4[C@@]5(C)CCC(=O)C(C)(C)[C@@H]5CC[C@]43C)[C@H]12
[1]
  CC50 at 72 h: > 400 µM
[4]
  selectivity ratio: > 44.1
[2]
  IC50: 9.07 µM
[3]
  CC50 at 72 h: > 400 µM

## COC(=O)[C@]12CC[C@@H](C)[C@H](C)[C@H]1C1=CC[C@@H]3[C@@]4(C)CC[C@H](OC(C)=O)C(C)(C)[C@@H]4CC[C@@]3(C)[C@]1(C)CC2
[1]
  CC50 at 72 h: > 400 µM
[2]
  IC50: > 100 µM
[3]
  CC50 at 72 h: > 400 µM

## COC(=O)[C@]12CC[C@@H](C)[C@H](C)[C@H]1C1=CC[C@@H]3[C@@]4(C)CC[C@H](OC(=O)C(C)C)C(C)(C)[C@@H]4CC[C@@]3(C)[C@]1(C)CC2
[1]
  CC50 at 72 h: > 400 µM
[2]
  IC50: > 100 µM
[3]
  CC50 at 72 h: > 400 µM

## CC(C)C(=O)O[C@H]1CC[C@]2(C)[C@H]3CC=C4[C@@H]5[C@@H](C)[C@H](C)CC[C@]5(C(=O)O)CC[C@@]4(C)[C@]3(C)CC[C@H]2C1(C)C
[1]
  CC50 at 72 h: > 400 µM
[2]
  IC50: > 100 µM
[3]
  CC50 at 72 h: > 400 µM

From ChEMBL document CHEMBL4184121, “Semisynthesis, cytotoxicity, antimalarial evaluation and structure-activity relationship of two series of triterpene derivatives” (Bioorg Med Chem Lett, 2018)
